From ChEMBL document CHEMBL1127478 (J Med Chem, 1994)
Residues, ends and D or L forms follow the SMILES beside them.

Legend:
[1] = organism: Rattus norvegicus; assay: In vitro antiuterotonic activity in rat oxytocic bioassay in the absence of Mg2+; assay type: functional; conditions: read-out: pA2 (converted)
[2] = organism: Rattus norvegicus; assay: Inhibition of pressor response to exogenous AVP in the pitched rat preparation; assay type: functional, organism-based; conditions: read-out: pA2 (converted)
In short: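 Pressor test in pitched rats. Reported as the negative decadic log of the effective dose (mol/kg) that reduces the effect of a 1×10^-5 mg AVP dose to the level of […] AVP. Values are mean ± SE.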

[3] = target: Vasopressin V1 receptor (Rattus norvegicus, UniProt P48974+P30560); assay: Inhibition of radioligand [3H]AVP binding to V1 receptor in rat liver plasma membrane; assay type: cell membranes
In short: (§1)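 Competition binding with 10 nM [3H]AVP (17.4 Ci/mmol) and varying concentrations of unlabeled peptide. V1 used rat liver plasma membranes prepared by two-phase polymer separation. V2 used bovine kidney inner medulla membranes prepared by differential centrifugation. Kd came from a weighted nonlinear least-squares fit to logistic curves.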

[4] = target: Vasopressin V2 receptor (Bos taurus, UniProt P48044); assay: Inhibition of radioligand [3H]AVP binding to V2 receptor in bovine kidney inner medulla membrane; in short: as §1
Chain of Vasopressin V2 receptor (P48044 whole entry): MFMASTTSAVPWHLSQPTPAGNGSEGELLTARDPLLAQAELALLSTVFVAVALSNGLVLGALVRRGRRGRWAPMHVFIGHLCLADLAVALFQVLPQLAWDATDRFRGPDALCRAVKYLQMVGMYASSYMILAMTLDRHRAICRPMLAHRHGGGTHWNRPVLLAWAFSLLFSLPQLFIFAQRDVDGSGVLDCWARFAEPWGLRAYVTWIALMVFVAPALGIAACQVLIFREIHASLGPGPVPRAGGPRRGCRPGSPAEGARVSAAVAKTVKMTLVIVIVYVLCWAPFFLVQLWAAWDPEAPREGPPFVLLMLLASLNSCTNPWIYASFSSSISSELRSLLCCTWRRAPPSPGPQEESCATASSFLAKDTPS

[5] = organism: Rattus norvegicus; assay: In vitro antiuterotonic activity in rat oxytocic bioassay in the presence of 1 mM Mg2+; assay type: functional; conditions: read-out: pA2 (converted)
In short: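 Isolated rat uterus in medium containing 1 mM Mg2+, with oxytocin-induced contractions challenged by the antagonist.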

[6] = tested on: Rattus norvegicus; assay: In vivo antiuterotonic activity in the rat uterotonic assay; assay type: functional, organism-based; conditions: read-out: pA2 (converted)
[7] = Selectivity aUT/aP ratio of the compound; assay type: functional
In short: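 Reciprocal of the ratio of effective doses in the uterotonic in vitro test (mol/L) and the pressor test (mol/kg). Where given in parentheses, the reciprocal of the ratio of the uterotonic in vivo dose (mol/kg) to the pressor dose (mol/kg).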

Kd [3]	Kd [4]	Structure (SMILES)	Kb [1]	Kb [2]	Kb [5]	Kb [6]	Ratio [7]
–	–	CN(CC(=O)N[C@@H](CCCN=C(N)N)C(=O)NCC(N)=O)C(=O)[C@@H]1CSSC2(CCCCC2)CC(=O)N[C@@H](Cc2ccc(O)cc2)C(=O)N[C@@H](Cc2ccccc2)C(=O)N[C@@H](CCC(N)=O)C(=O)N[C@@H](CC(N)=O)C(=O)N1	112 nM	11.7 nM	–	–	–
0.59 nM	240 nM	CN(CC(=O)N[C@@H](CCCNC(=N)N)C(=O)NCC(N)=O)C(=O)[C@@H]1CSSC2(CCCCC2)CC(=O)N[C@@H](Cc2ccc(O)cc2)C(=O)N[C@@H](Cc2ccccc2)C(=O)N[C@@H](CCC(N)=O)C(=O)N[C@@H](CC(N)=O)C(=O)N1	–	–	–	–	–
–	–	CC[C@H](C)[C@@H]1NC(=O)[C@@H](Cc2ccc(OC)cc2)NC(=O)CC2(CCCCC2)SSC[C@@H](C(=O)N2CCC[C@H]2C(=O)N[C@@H](CCCN)C(=O)NCC(N)=O)NC(=O)[C@H](CC(N)=O)NC(=O)[C@H](CCC(N)=O)NC1=O	3.02 nM	11 nM	–	–	–
2 nM	811 nM	CC[C@H](C)[C@@H]1NC(=O)[C@@H](Cc2ccc(OC)cc2)NC(=O)CC2(CCCCC2)SSC[C@@H](C(=O)N(C)CC(=O)N[C@@H](CCCN=C(N)N)C(=O)NCC(N)=O)NC(=O)[C@H](CC(N)=O)NC(=O)[C@H](CCC(N)=O)NC1=O	2.51 nM	20 nM	6.31 nM	31.6 nM	–
–	–	NC(=O)CC[C@@H]1NC(=O)[C@H](Cc2ccccc2)NC(=O)[C@H](Cc2ccc(O)cc2)NC(=O)CC2(CCCCC2)SSC[C@H](C(=O)N2CCC[C@H]2C(=O)N[C@@H](CCCN=C(N)N)C(=O)NCC(N)=O)NC(=O)[C@H](CC(N)=O)NC1=O	–	–	–	–	0.6
8.28 nM	182 nM	CC[C@H](C)C1NC(=O)CC2(CCCCC2)SSC[C@@H](C(=O)N(C)CC(=O)N[C@@H](CCCN=C(N)N)C(=O)NCC(N)=O)NC(=O)[C@H](CC(N)=O)NC(=O)[C@H](CCC(N)=O)NC(=O)[C@H](Cc2ccccc2)NC1=O (stereo in doubt)	31.6 nM	63.1 nM	100 nM	251 nM	–
0.96 nM	98 nM	CN(CC(=O)N[C@@H](CCCN=C(N)N)C(=O)NCC(N)=O)C(=O)[C@@H]1CSSC2(CCCCC2)CC(=O)NC(Cc2ccccc2)C(=O)NC(Cc2ccccc2)C(=O)N[C@@H](CCC(N)=O)C(=O)N[C@@H](CC(N)=O)C(=O)N1 (stereo in doubt)	7.94 nM	15.8 nM	–	25.1 nM	2
0.22 nM	230 nM	CN(CC(=O)N[C@@H](CCCN=C(N)N)C(=O)NCC(N)=O)C(=O)[C@@H]1CSSC2(CCCCC2)CC(=O)NC(Cc2ccc(O)cc2)C(=O)N[C@@H](Cc2ccccc2)C(=O)N[C@@H](CCC(N)=O)C(=O)N[C@@H](CC(N)=O)C(=O)N1 (stereo in doubt)	10 nM	10 nM	–	100 nM	–
8.28 nM	311 nM	CC[C@H](C)[C@@H]1NC(=O)C(Cc2ccccc2)NC(=O)CC2(CCCCC2)SSC[C@H](C(=O)N(C)CC(=O)N[C@@H](CCCN=C(N)N)C(=O)NCC(N)=O)NC(=O)[C@H](CC(N)=O)NC(=O)[C@H](CCC(N)=O)NC1=O (stereo in doubt)	10 nM	100 nM	10 nM	39.8 nM	10
13.1 nM	35 nM	CCOc1ccc(CC2NC(=O)CC3(CCCCC3)SSC[C@H](C(=O)N(C)CC(=O)N[C@@H](CCCN=C(N)N)C(=O)NCC(N)=O)NC(=O)[C@H](CC(N)=O)NC(=O)[C@H](CCC(N)=O)NC(=O)[C@H]([C@@H](C)CC)NC2=O)cc1 (stereo in doubt)	5.01 nM	398 nM	7.94 nM	31.6 nM	80
0.32 nM	29 nM	CCOc1ccc(CC2NC(=O)CC3(CCCCC3)SSC[C@@H](C(=O)N(C)CC(=O)N[C@@H](CCCN=C(N)N)C(=O)NCC(N)=O)NC(=O)[C@H](CC(N)=O)NC(=O)[C@H](CCC(N)=O)NC(=O)[C@H](Cc3ccccc3)NC2=O)cc1 (stereo in doubt)	3.98 nM	10 nM	–	79.4 nM	2.5
–	–	CC[C@H](C)[C@@H]1NC(=O)C(Cc2ccccc2)NC(=O)CCSSC[C@H](C(=O)N(C)CC(=O)N[C@@H](CCCN=C(N)N)C(=O)NCC(N)=O)NC(=O)[C@H](CC(N)=O)NC(=O)[C@H](CCC(N)=O)NC1=O (stereo in doubt) [listing 1 of 2 here]	5.01 nM	398 nM	10 nM	39.8 nM	–
50.1 nM	421 nM	CC[C@H](C)[C@@H]1NC(=O)C(Cc2ccccc2)NC(=O)CCSSC[C@H](C(=O)N(C)CC(=O)N[C@@H](CCCN=C(N)N)C(=O)NCC(N)=O)NC(=O)[C@H](CC(N)=O)NC(=O)[C@H](CCC(N)=O)NC1=O (stereo in doubt) [listing 2 of 2 here]	–	–	–	–	–

Structure (SMILES)	Kd [3]	Kd [4]	Kb [1]	Kb [2]	Kb [5]	Kb [6]	Ratio [7]
CC[C@H](C)[C@@H]1NC(=O)[C@@H](Cc2c[nH]c3ccccc23)NC(=O)CC2(CCCCC2)SSC[C@@H](C(=O)N(C)CC(=O)N[C@@H](CCCN=C(N)N)C(=O)NCC(N)=O)NC(=O)[C@H](CC(N)=O)NC(=O)[C@H](CCC(N)=O)NC1=O (HELM PEPTIDE1{[dW].I.Q.N.C.[Sar].R.G.[am]}|CHEM1{[O=C(CC1(S[*:2])CCCCC1)[*:1]]}$PEPTIDE1,CHEM1,1:R1-1:R1|PEPTIDE1,CHEM1,5:R3-1:R2$$$V2.0)	3.8 nM	300000 nM	12.6 nM	31.6 nM	20 nM	31.6 nM	–
